ChEMBL document CHEMBL1147489, “Pi-delocalized beta-carbolinium cations as potential antimalarials” (Bioorg Med Chem Lett, 2004)

Assays:
Plasmodium falciparum = experiment: In vitro antimalarial activity against Plasmodium falciparum FCR3; type: functional, organism-based
Procedure, shortened: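 Drug-sensitive P. falciparum FCR-3 strain tested in vitro; antimalarial potency given as EC50 (M).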

FM3A [1] = experiment: In vitro cytotoxic activity tested in mouse mammary tumor FM3A cells; type: functional, cell-based
Procedure, shortened: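 Growth-inhibition assay in mouse mammary tumour FM3A cells, used as a model of the host. The value reported is the EC50 for cell growth.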

FM3A [2] = experiment: Relative activity against FM3A cells and Plasmodium falciparum FCR3; type: functional
Procedure, shortened: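 Selective toxicity calculated as EC50 in FM3A cells divided by EC50 against P. falciparum FCR-3.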

FM3A [3] = experiment: In vitro growth inhibitory activity tested in mouse mammary tumor FM3A cells at 3.0E-5 M concentration

Structure (SMILES) | EC50 (Plasmodium falciparum) | EC50 (FM3A [1]) | Selective toxicity (FM3A [2]) | Percent growth (FM3A [3])
CCOC(=O)c1c2[nH]c3ccccc3c2c(OC)c[n+]1C.Cc1ccc(S(=O)(=O)[O-])cc1 | 19 µM | 22 µM | 1.2 | 
CCc1c2[nH]c3ccccc3c2c(OC)c[n+]1C.[I-] | 0.95 µM |  | >32 | 63%
C[n+]1ccc2c([nH]c3ccccc32)c1-c1ccccc1.Cc1ccc(S(=O)(=O)[O-])cc1 | 13 µM |  | >1.8 | 
COc1ccc2c3cc[n+](CCO)c(C)c3n(C)c2c1.[Br-] | 1.1 µM |  | >65 | 
C=Cc1c2[nH]c3ccccc3c2c(OC)c[n+]1CC.Cc1ccc(S(=O)(=O)[O-])cc1 | 0.13 µM | 10 µM | 77 | 
C=C[C@H]1CN2CC[C@H]1C[C@H]2[C@H](O)c1ccnc2ccc(OC)cc12 [QUININE] |  |  | 910 | 
COc1ccc2c(c1)[nH]c1c(C)[n+](C)ccc12.Cc1ccc(S(=O)(=O)[O-])cc1 | 1.1 µM | 19 µM | 17 | 
COc1c[n+](C)c(C)c2[nH]c3ccccc3c12.[I-] | 0.37 µM | 30 µM | 81 | 
COc1ccc2c3ccnc(C)c3n(C)c2c1 | 31 µM | 32 µM | 1 | 
Cc1c2nc3ccccc3c-2ccn1C | 4.8 µM | 29 µM | 6 | 
COc1ccc2c3cc[n+](C)c(C)c3n(C)c2c1.Cc1ccc(S(=O)(=O)[O-])cc1 | 0.46 µM | 22 µM | 48 | 
COc1ccc2c(c1)[nH]c1c(C)nccc12 [HARMINE] | 22 µM | 18 µM | 0.82 | 
COc1cnc(C)c2[nH]c3ccccc3c12 | 22 µM | 18 µM | 0.82 | 
C=Cc1c2[nH]c3ccccc3c2c(OC)c[n+]1C.Cc1ccc(S(=O)(=O)[O-])cc1 | 1.1 µM | 8.4 µM | 7.6 | 
CC1=[N+](C)CCc2c1[nH]c1ccccc21.Cc1ccc(S(=O)(=O)[O-])cc1 | 16 µM |  | >24 | 
Cc1c2[nH]c3ccccc3c2cc[n+]1C.Cc1ccc(S(=O)(=O)[O-])cc1 | 2 µM | 35 µM | 18 | 
CC1=NCCc2c1[nH]c1ccccc21 | 18 µM | 45 µM | 2.1 | 
C=Cc1ncc(OC)c2c1[nH]c1ccccc12 | 5 µM | 3.8 µM | 0.76 | 
